Tests used:
[1] = molecular target: T1, Adenosine receptor A3 (Homo sapiens) (UniProt P0DMS8); assay: Displacement of [125I]ABA from human adenosine A3 receptor expressed in HEK cells relative to control; type: cell-based; set-up: concentration or dose not given beside the values; conditions: HEK293
T1 sequence (whole entry): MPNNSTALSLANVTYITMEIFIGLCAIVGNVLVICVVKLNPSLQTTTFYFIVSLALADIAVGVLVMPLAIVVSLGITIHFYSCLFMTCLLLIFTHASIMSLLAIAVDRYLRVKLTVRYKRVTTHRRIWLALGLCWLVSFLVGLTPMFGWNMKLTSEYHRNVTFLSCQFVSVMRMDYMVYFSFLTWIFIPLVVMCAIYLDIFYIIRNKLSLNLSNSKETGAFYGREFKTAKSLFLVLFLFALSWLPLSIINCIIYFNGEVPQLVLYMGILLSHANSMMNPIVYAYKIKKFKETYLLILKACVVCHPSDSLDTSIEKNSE
Procedure, shortened: (§1)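 Single-point screen at 1 µM antagonist, run in duplicate, on transfected-cell membranes: CHO-K1 (hA1), HEK (hA2A, hA2B, hA3). 2 h at room temperature in 50 mM HEPES pH 7.4, 1 mM EDTA, 5 mM MgCl2, 1 U/mL adenosine deaminase; 5% DMSO except hA3. Nonspecific binding with 50 µM XAC, or 10 µM BW-1433 for hA3. Result is % radioligand bound relative to control.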

[2] = molecular target: T2, Adenosine receptor A2b (Homo sapiens) (UniProt P29275); assay: Displacement of [125I]3-(4-aminobenzyl)-8-phenyloxyacetate-1-propyl-xanthine from human adenosine A2B receptor expressed in HEK cells relative to control; type: cell-based; set-up: concentration or dose not given beside the values; conditions: HEK293; procedure, shortened: as §1
T2 sequence (whole entry): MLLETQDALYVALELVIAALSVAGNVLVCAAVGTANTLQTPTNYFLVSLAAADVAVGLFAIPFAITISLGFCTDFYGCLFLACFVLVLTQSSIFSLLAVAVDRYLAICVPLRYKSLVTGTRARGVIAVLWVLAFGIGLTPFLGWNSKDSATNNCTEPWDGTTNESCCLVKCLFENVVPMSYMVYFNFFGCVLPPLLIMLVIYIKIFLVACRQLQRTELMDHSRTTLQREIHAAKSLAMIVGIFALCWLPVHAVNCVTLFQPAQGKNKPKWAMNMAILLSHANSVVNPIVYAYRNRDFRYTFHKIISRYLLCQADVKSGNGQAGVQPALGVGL

[3] = molecular target: Adenosine receptors; A1 & A2a (Homo sapiens) (UniProt P30542+P29274); assay: Selectivity for human adenosine A1 receptor over human adenosine A2A receptor; type: protein assay
[4] = molecular target: T3, Adenosine receptor A2a (Homo sapiens, UniProt P29274); assay: Displacement of [125I]ZM-241385 from human adenosine A2A receptor expressed in HEK cells; type: cell-based, HEK293
Procedure, shortened: (§2)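 Membranes from stably transfected CHO-K1 (hA1) or HEK (hA2A, hA2B, hA3) cells, 2 h at room temperature in 50 mM HEPES pH 7.4, 1 mM EDTA, 5 mM MgCl2, 1 U/mL adenosine deaminase. 5% DMSO final except hA3. Full curves 10^-11–10^-5 M, seven concentrations, four determinations each. Filtration, γ-counting, Ki derived.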

[5] = molecular target: T4, Adenosine receptor A1 (Homo sapiens, UniProt P30542); assay: Displacement of [125I]ABA from human adenosine A1 receptor expressed in CHOK1 cells; type: cell-based, CHO-K1; procedure, shortened: as §2
T4 sequence (P30542 whole entry): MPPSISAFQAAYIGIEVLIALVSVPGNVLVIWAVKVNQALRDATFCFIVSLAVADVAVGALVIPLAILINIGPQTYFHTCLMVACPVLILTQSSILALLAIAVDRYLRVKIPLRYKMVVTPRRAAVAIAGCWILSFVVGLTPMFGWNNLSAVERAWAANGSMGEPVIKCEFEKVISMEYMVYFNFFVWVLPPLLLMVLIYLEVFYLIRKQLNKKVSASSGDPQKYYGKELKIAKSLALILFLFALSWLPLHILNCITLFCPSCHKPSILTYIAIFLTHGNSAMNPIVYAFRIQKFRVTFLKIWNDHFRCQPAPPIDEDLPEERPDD

[6] = molecular target: T3, Adenosine receptor A2a; assay: Displacement of [125I]ZM-241385 from human adenosine A2A receptor expressed in HEK cells relative to control; type: cell-based; set-up: concentration or dose not given beside the values; conditions: HEK293; procedure, shortened: as §1
[7] = molecular target: T5, Adenosine receptor A1 (Homo sapiens) (UniProt P30542); assay: Displacement of [125I]ABA from human adenosine A1 receptor expressed in CHOK1 cells relative to control; type: cell-based; set-up: concentration or dose not given beside the values; conditions: CHO-K1; procedure, shortened: as §1
T5 sequence (whole entry): T4 sequence (P30542 whole entry)

T3 sequence (P29274 whole entry): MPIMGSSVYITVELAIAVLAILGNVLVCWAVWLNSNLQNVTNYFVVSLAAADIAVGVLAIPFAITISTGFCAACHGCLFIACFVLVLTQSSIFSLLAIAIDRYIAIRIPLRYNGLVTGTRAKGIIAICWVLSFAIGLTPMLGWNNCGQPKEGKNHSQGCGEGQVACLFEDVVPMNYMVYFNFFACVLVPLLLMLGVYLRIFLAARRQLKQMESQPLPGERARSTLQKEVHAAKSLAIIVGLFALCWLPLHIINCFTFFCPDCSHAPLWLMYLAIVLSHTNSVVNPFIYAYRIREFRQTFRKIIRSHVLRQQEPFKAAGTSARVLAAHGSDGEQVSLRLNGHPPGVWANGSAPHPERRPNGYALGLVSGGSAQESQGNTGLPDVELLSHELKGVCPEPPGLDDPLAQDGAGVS
Adenosine receptors; A1 & A2a (Homo sapiens), sequence (P29274 whole entry, looked up, one chain of several): as the sequence (P29274 whole entry) above

Row | Activity [1] | Activity [2] | Ratio Ki [3] | Ki [4] | Ki [5] | Activity [6] | Activity [7] | Compound
1 |  |  |  | 2960 nM | 109 nM |  |  | CCCn1c(=O)c2[nH]c([C@H]3CC[C@H](NC(=O)OCc4ccccc4)CC3)nc2n(CCC)c1=O
2 | 70% | 53% | 161 | 7880 nM | 49 nM |  |  | CCCn1c(=O)c2nc([C@]34CC[C@](C(=O)NCC(=O)O)(CC3)CC4)[nH]c2n(CCC)c1=O
3 | 100% | 46% |  |  |  | 63% | 60% | CCCn1c(=O)c2nc([C@H]3CC[C@@H](NC(C)=O)CC3)[nH]c2n(CCC)c1=O
4 | 76% | 14% | 53 | 799 nM | 15 nM |  |  | CCCn1c(=O)c2nc([C@]34CC[C@](C=O)(CC3)CC4)[nH]c2n(CCC)c1=O
5 | 88% | 69% |  |  |  | 75% | 31% | CCCn1c(=O)c2nc([C@H]3CC[C@H](C(=O)O)CC3)[nH]c2n(CCC)c1=O
6 | 100% | 100% |  |  |  | 79% | 25% | CCCCC[C@]12CC[C@](c3nc4c(=O)n(CCC)c(=O)n(CCC)c4[nH]3)(CC1)CC2
7 | 100% | 41% | 81 | 7820 nM | 96 nM |  |  | CCCn1c(=O)c2nc([C@]34CC[C@](C(=O)N5CCC(C(=O)O)CC5)(CC3)CC4)[nH]c2n(CCC)c1=O
8 |  |  |  | 313 nM | 41 nM |  |  | CCCn1c(=O)c2[nH]c([C@H]3CC[C@H](CO)CC3)nc2n(CCC)c1=O
9 | 95% | 28% | 16 | 2720 nM | 171 nM |  |  | CCCn1c(=O)c2nc([C@H]3CC[C@H](COCc4ccccc4)CC3)[nH]c2n(CCC)c1=O
10 | 93% | 11% | 49 | 2260 nM | 46 nM |  |  | CCCCNC(=O)[C@H]1CC[C@H](c2nc3c(=O)n(CCC)c(=O)n(CCC)c3[nH]2)CC1
11 | 88% | 48% |  |  |  | 99% | 60% | CCCn1c(=O)c2nc([C@H]3CC[C@H](C(=O)N4CCOCC4)CC3)[nH]c2n(CCC)c1=O
12 | 73% | 27% | 26 | 414 nM | 16 nM |  |  | CCCn1c(=O)c2nc([C@]34CC[C@](CO)(CC3)CC4)[nH]c2n(CCC)c1=O

The remaining lines, values behind:

Row | Compound | Activity [1] | Activity [2] | Ratio Ki [3] | Ki [4] | Ki [5] | Activity [6] | Activity [7]
13 | CCCn1c(=O)c2nc([C@]34CC[C@](C(=O)OC)(CC3)CC4)[nH]c2n(CCC)c1=O | 44% | 19% | 101 |  |  |  | 
14 | CCCn1c(=O)c2nc([C@]34CC[C@](C(=O)NCCN(C)C)(CC3)CC4)[nH]c2n(CCC)c1=O | 79% | 3% | 22 | 132 nM | 6 nM |  | 
15 | CCCn1c(=O)c2nc([C@H]3CC[C@H](NC(C)=O)CC3)[nH]c2n(CCC)c1=O | 100% | 38% |  |  |  | 92% | 45%
16 | CCCn1c(=O)c2nc([C@H]3CC[C@H](NC(=O)OCc4ccccc4)CC3)[nH]c2n(CCC)c1=O | 86% | 24% | 27 |  |  |  | 
17 | CCCn1c(=O)c2nc(C3CCC(NC(=O)OCc4ccccc4)CC3)[nH]c2n(CCC)c1=O (mixture of isomers) | 100% | 30% |  |  |  | 69% | 23%
18 | CCCn1c(=O)c2nc([C@H]3CC[C@H](C(=O)N(CC)CC)CC3)[nH]c2n(CCC)c1=O | 100% | 39% |  |  |  | 70% | 46%
19 | CCCn1c(=O)c2nc([C@H]3CC[C@H](CO)CC3)[nH]c2n(CCC)c1=O | 77% | 18% | 8 |  |  |  | 
20 | CCCn1c(=O)c2[nH]c([C@]34CC[C@](C(=O)OC)(CC3)CC4)nc2n(CCC)c1=O |  |  |  | 912 nM | 9 nM |  | 
21 | CCCn1c(=O)c2nc([C@H]3CC[C@H](C(=O)NCCN(C)C)CC3)[nH]c2n(CCC)c1=O | 91% | 16% | 14 | 168 nM | 12 nM |  | 

— ChEMBL document CHEMBL1137359, “Potent and orally bioavailable 8-bicyclo[2.2.2]octylxanthines as adenosine A1 receptor antagonists” (J Med Chem, 2006)
